# Activity calls are given as the source filed them. The rule behind the calls is not given here.
# Columns and labels:
# Rattus norvegicus [1] = organism: Rattus norvegicus; assay: Maximum contractile response of thoracic aorta in albino Wistar rat in the presence of human urotensin 2 after 30 min; format: functional; settings: 0.5 h
# How it was run: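 Thoracic aorta from male albino Wistar rats (275–350 g), decapitated under ether anesthesia, was cut into paired strips in oxygenated Krebs–Henseleit and recorded isotonically under 5 mN load. The control strip received cumulative hU-II. The test strip received the antagonist for 30 min, then cumulative hU-II. KCl 80 mM at the end gave the maximal contraction. pK_B = log(dose ratio − 1) − log[antagonist], slope assumed −1.0, averaged over individual values. Competition was checked by Schild plot.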
# Rattus norvegicus [2] = organism: Rattus norvegicus; assay: Maximum contractile response of thoracic aorta in albino Wistar rat after 30 min; format: functional; settings: for EC50: 0.5 h
# Urotensin-2 receptor [3] = biological target: T1, Urotensin-2 receptor (Homo sapiens, UniProt Q9UKP6); assay: Displacement of [125I]urotensin 2 from human UT receptor expressed in CHO-K1 cells; format: cell-based
# T1 sequence (Q9UKP6 whole entry): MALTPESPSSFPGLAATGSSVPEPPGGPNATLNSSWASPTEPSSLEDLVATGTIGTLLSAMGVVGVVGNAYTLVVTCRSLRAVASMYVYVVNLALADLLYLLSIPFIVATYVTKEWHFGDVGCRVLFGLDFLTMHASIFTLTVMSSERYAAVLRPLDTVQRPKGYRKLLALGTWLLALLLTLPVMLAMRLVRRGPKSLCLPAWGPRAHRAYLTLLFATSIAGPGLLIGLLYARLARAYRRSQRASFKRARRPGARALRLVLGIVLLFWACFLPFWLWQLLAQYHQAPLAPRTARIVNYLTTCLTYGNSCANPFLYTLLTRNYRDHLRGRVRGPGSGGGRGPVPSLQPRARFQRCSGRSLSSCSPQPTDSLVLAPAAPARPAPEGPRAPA
# Urotensin-2 receptor [4] = biological target: T2, Urotensin-2 receptor (Rattus norvegicus, UniProt P49684); assay: Antagonist activity at rat UT receptor; format: functional; settings: read-out: pA2 (converted)
# T2 sequence (P49684 whole entry): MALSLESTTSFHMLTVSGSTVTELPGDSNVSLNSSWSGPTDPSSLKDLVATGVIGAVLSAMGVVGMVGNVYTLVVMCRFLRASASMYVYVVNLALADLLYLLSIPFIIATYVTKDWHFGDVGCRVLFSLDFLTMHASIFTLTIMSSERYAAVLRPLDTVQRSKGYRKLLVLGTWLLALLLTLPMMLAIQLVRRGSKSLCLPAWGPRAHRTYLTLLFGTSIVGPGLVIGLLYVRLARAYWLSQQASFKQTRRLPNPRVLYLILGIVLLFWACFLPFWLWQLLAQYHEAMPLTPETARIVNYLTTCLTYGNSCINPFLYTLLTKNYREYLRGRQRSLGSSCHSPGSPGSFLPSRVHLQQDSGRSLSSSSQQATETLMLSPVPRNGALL
# How it was run: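 The control strip received cumulative hU-II. The test strip received the antagonist for 30 min, then cumulative hU-II. KCl 80 mM at the end gave the maximal contraction. pK_B = log(dose ratio − 1) − log[antagonist], slope assumed −1.0, averaged over individual values. Competition was checked by Schild plot.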
Compound,Emax (Rattus norvegicus [1]) [%],Ki (Urotensin-2 receptor [3]),other results
CC(C)[C@H](NC(=O)[C@@H]1CSSC[C@H](NC(=O)[C@H](CC(=O)O)NC(=O)[C@@H]2CCCN2C(=O)[C@@H](NC(=O)[C@@H](N)CCC(=O)O)[C@@H](C)O)C(=O)N[C@@H](Cc2ccccc2)C(=O)N[C@@H](Cc2c[nH]c3ccccc23)C(=O)N[C@@H](CCCCN)C(=O)N[C@@H](Cc2ccc(O)cc2)C(=O)N1)C(=O)O [HUMAN UROTENSIN II],100,,EC50 (Rattus norvegicus [2]): 5.01 nM
CC(C)[C@H](NC(=O)[C@@H]1CSSC[C@@H](NC(=O)[C@@H](N)CC(=O)O)C(=O)N[C@@H](Cc2ccccc2)C(=O)N[C@H](Cc2c[nH]c3ccccc23)C(=O)N[C@@H](CCCN)C(=O)N[C@@H](Cc2ccc(O)cc2)C(=O)N1)C(=O)O,,,Activity (Rattus norvegicus [2]): inactive
CC(C)[C@H](NC(=O)[C@@H]1CSSC(C)(C)[C@H](NC(=O)[C@@H](N)CC(=O)O)C(=O)N[C@@H](Cc2ccccc2)C(=O)N[C@@H](Cc2c[nH]c3ccccc23)C(=O)N[C@@H](CCCCN)C(=O)N[C@@H](Cc2ccc(O)cc2)C(=O)N1)C(=O)O [listing 1 of 2 here],,,EC50 (Rattus norvegicus [2]): 0.251 nM
CC(C)[C@H](NC(=O)[C@@H]1CSSC[C@H](NC(=O)[C@@H](N)CC(=O)O)C(=O)N[C@@H](Cc2ccccc2)C(=O)N[C@@H](Cc2c[nH]c3ccccc23)C(=O)N[C@@H](CCCN)C(=O)N[C@@H](Cc2ccc(O)cc2)C(=O)N1)C(=O)O [listing 1 of 2 here],36,,
CC(C)[C@H](NC(=O)[C@@H]1CSSC[C@H](NC(=O)[C@@H](N)CC(=O)O)C(=O)N[C@@H](Cc2ccccc2)C(=O)N[C@@H](Cc2c[nH]c3ccccc23)C(=O)N[C@@H](CCCCN)C(=O)N[C@@H](Cc2ccc(O)cc2)C(=O)N1)C(=O)O [listing 1 of 2 here],,,EC50 (Rattus norvegicus [2]): 2.51 nM
CC(C)[C@H](NC(=O)[C@@H]1CSSC(C)(C)[C@H](NC(=O)[C@@H](N)CC(=O)O)C(=O)N[C@@H](Cc2ccccc2)C(=O)N[C@@H](Cc2c[nH]c3ccccc23)C(=O)N[C@@H](CCCN)C(=O)N[C@@H](Cc2ccc(O)cc2)C(=O)N1)C(=O)O [listing 1 of 2 here],22,,
CC(C)[C@H](NC(=O)[C@@H]1CSSC[C@H](NC(=O)[C@@H](N)CC(=O)O)C(=O)N[C@@H](Cc2ccccc2)C(=O)N[C@@H](Cc2c[nH]c3ccccc23)C(=O)N[C@@H](CCCCN)C(=O)N[C@@H](Cc2ccc(O)cc2)C(=O)N1)C(=O)O [listing 2 of 2 here],100,,
CC(C)[C@H](NC(=O)[C@@H]1CSSC[C@H](NC(=O)[C@@H](N)CC(=O)O)C(=O)N[C@@H](Cc2ccccc2)C(=O)N[C@@H](Cc2c[nH]c3ccccc23)C(=O)N[C@@H](CCCN)C(=O)N[C@@H](Cc2ccc(O)cc2)C(=O)N1)C(=O)O [listing 2 of 2 here],,10 nM (antagonist),Kb (Urotensin-2 receptor [4]): 50.1 nM (antagonist)
CC(C)[C@H](NC(=O)[C@@H]1CSSC[C@H](NC(=O)[C@@H](N)CC(=O)O)C(=O)N[C@@H](Cc2ccccc2)C(=O)N[C@H](Cc2c[nH]c3ccccc23)C(=O)N[C@@H](CCCCN)C(=O)N[C@@H](Cc2ccc(O)cc2)C(=O)N1)C(=O)O [listing 1 of 2 here],42,,
CC(C)[C@H](NC(=O)[C@@H]1CSSC(C)(C)[C@@H](NC(=O)[C@@H](N)CC(=O)O)C(=O)N[C@@H](Cc2ccccc2)C(=O)N[C@@H](Cc2c[nH]c3ccccc23)C(=O)N[C@@H](CCCN)C(=O)N[C@@H](Cc2ccc(O)cc2)C(=O)N1)C(=O)O,,,Activity (Rattus norvegicus [2]; filed as partial agonist): Partial agonist
CC(C)[C@H](NC(=O)[C@@H]1CSSC(C)(C)[C@H](NC(=O)[C@@H](N)CC(=O)O)C(=O)N[C@@H](Cc2ccccc2)C(=O)N[C@H](Cc2c[nH]c3ccccc23)C(=O)N[C@H](CCCN)C(=O)N[C@@H](Cc2ccc(O)cc2)C(=O)N1)C(=O)O [listing 1 of 2 here],,398 nM (antagonist),
CC(C)[C@H](NC(=O)[C@@H]1CSSC(C)(C)[C@H](NC(=O)[C@@H](N)CC(=O)O)C(=O)N[C@@H](Cc2ccccc2)C(=O)N[C@H](Cc2c[nH]c3ccccc23)C(=O)N[C@@H](CCCCN)C(=O)N[C@@H](Cc2ccc(O)cc2)C(=O)N1)C(=O)O [listing 1 of 2 here],33,,
CC(C)[C@H](NC(=O)[C@@H]1CSSC(C)(C)[C@H](NC(=O)[C@@H](N)CC(=O)O)C(=O)N[C@@H](Cc2ccccc2)C(=O)N[C@@H](Cc2c[nH]c3ccccc23)C(=O)N[C@@H](CCCN)C(=O)N[C@@H](Cc2ccc(O)cc2)C(=O)N1)C(=O)O [listing 2 of 2 here],,15.8 nM (antagonist),
CC(C)[C@H](NC(=O)[C@@H]1CSSC(C)(C)[C@H](NC(=O)[C@@H](N)CC(=O)O)C(=O)N[C@@H](Cc2ccccc2)C(=O)N[C@H](Cc2c[nH]c3ccccc23)C(=O)N[C@@H](CCCCN)C(=O)N[C@@H](Cc2ccc(O)cc2)C(=O)N1)C(=O)O [listing 2 of 2 here],,1.26 nM (antagonist),EC50 (Rattus norvegicus [2]): 63.1 nM
CC(C)[C@H](NC(=O)[C@@H]1CSSC(C)(C)[C@H](NC(=O)[C@@H](N)CC(=O)O)C(=O)N[C@@H](Cc2ccccc2)C(=O)N[C@H](Cc2c[nH]c3ccccc23)C(=O)N[C@@H](CCCN)C(=O)N[C@@H](Cc2ccc(O)cc2)C(=O)N1)C(=O)O,,2000 nM (antagonist),Activity (Rattus norvegicus [2]): inactive
CC(C)[C@H](NC(=O)[C@@H]1CSSC[C@@H](NC(=O)[C@@H](N)CC(=O)O)C(=O)N[C@@H](Cc2ccccc2)C(=O)N[C@@H](Cc2c[nH]c3ccccc23)C(=O)N[C@@H](CCCN)C(=O)N[C@@H](Cc2ccc(O)cc2)C(=O)N1)C(=O)O,,,Activity (Rattus norvegicus [2]; filed as partial agonist): Partial agonist
CC(C)[C@H](NC(=O)[C@@H]1CSSC(C)(C)[C@@H](NC(=O)[C@@H](N)CC(=O)O)C(=O)N[C@@H](Cc2ccccc2)C(=O)N[C@H](Cc2c[nH]c3ccccc23)C(=O)N[C@@H](CCCN)C(=O)N[C@@H](Cc2ccc(O)cc2)C(=O)N1)C(=O)O,,,Activity (Rattus norvegicus [2]): inactive
CC(C)[C@H](NC(=O)[C@@H]1CSSC[C@H](NC(=O)[C@@H](N)CC(=O)O)C(=O)N[C@@H](Cc2ccccc2)C(=O)N[C@H](Cc2c[nH]c3ccccc23)C(=O)N[C@@H](CCCCN)C(=O)N[C@@H](Cc2ccc(O)cc2)C(=O)N1)C(=O)O [listing 2 of 2 here],,1.26 nM (antagonist),EC50 (Rattus norvegicus [2]): 63.1 nM
CC(C)[C@H](NC(=O)[C@@H]1CSSC(C)(C)[C@H](NC(=O)[C@@H](N)CC(=O)O)C(=O)N[C@@H](Cc2ccccc2)C(=O)N[C@H](Cc2c[nH]c3ccccc23)C(=O)N[C@H](CCCN)C(=O)N[C@@H](Cc2ccc(O)cc2)C(=O)N1)C(=O)O [listing 2 of 2 here],25,,
CC(C)[C@H](NC(=O)[C@@H]1CSSC[C@H](NC(=O)[C@@H](N)CC(=O)O)C(=O)N[C@@H](Cc2ccccc2)C(=O)N[C@H](Cc2c[nH]c3ccccc23)C(=O)N[C@@H](CCCN)C(=O)N[C@@H](Cc2ccc(O)cc2)C(=O)N1)C(=O)O,,12.6 nM (antagonist),Kb (Urotensin-2 receptor [4]): 10 nM (antagonist)
CC(C)[C@H](NC(=O)[C@@H]1CSSC(C)(C)[C@H](NC(=O)[C@@H](N)CC(=O)O)C(=O)N[C@@H](Cc2ccccc2)C(=O)N[C@@H](Cc2c[nH]c3ccccc23)C(=O)N[C@@H](CCCCN)C(=O)N[C@@H](Cc2ccc(O)cc2)C(=O)N1)C(=O)O [listing 2 of 2 here],97,,
CC(C)[C@H](NC(=O)[C@@H]1CSSC(C)(C)[C@@H](NC(=O)[C@@H](N)CC(=O)O)C(=O)N[C@@H](Cc2ccccc2)C(=O)N[C@H](Cc2c[nH]c3ccccc23)C(=O)N[C@H](CCCN)C(=O)N[C@@H](Cc2ccc(O)cc2)C(=O)N1)C(=O)O,,,Activity (Rattus norvegicus [2]; filed as partial agonist): Partial agonist
